Assay outcomes: PubChem BioAssay, Broad Institute
Shown are actives, neighbours in structure and some others; about 2.7% of the full set was active somewhere.
Env fusion inh = inhibitors of HIV Env-mediated cell fusion; 360,000 tested, 1.1% active; inhibition, % at 12.3 µM; HeLa-JRFL Env/CEM21 cell fusion, luciferase;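 active = mean replicate inhibition score of at least 50 and every replicate individually at or above 50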
E-selectin induc = E-selectin induction on HUVECs | 260,000 tested, 0.37% active | AID 686992 | activation, % at 7.58 µM | HUVEC E-selectin immunofluorescence imaging; normalized: neutral wells 0, TNF-alpha wells 100;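 active = mean E-selectin-positive cell signal at least 10% of the positive control, reached in at least 60% of replicates, without over 20% cell loss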
Target sequence (P16581 whole entry, looked up): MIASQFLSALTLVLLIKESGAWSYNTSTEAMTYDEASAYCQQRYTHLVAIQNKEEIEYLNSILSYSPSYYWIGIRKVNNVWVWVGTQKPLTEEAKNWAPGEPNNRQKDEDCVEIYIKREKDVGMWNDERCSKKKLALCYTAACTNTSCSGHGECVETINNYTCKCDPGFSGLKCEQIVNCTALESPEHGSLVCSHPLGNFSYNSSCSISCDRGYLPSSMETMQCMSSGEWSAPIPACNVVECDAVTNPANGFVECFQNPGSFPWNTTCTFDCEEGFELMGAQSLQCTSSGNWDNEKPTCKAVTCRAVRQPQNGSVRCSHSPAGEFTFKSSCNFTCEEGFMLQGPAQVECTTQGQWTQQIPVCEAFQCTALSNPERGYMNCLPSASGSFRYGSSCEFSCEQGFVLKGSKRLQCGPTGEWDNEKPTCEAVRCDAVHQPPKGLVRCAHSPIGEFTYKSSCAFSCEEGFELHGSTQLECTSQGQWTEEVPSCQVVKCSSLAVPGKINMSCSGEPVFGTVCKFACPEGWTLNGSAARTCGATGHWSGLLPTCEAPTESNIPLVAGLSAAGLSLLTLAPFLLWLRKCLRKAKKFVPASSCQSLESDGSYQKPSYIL
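Test system: HUVEC | Signal: Immunofluorescence imaging | Read-out: Percent E-selectin-positive cells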
FGF22 binding = binders of recombinant human FGF22 by thermal shift; Q9HCT0; SYPRO orange fluorescence; percent of sucrose octasulfate shift, DMSO zero; activity (Tm shift, normalised), % at 9.99 µM; 340,000 tested, 1.5% active; AID 651658;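 active = mean Tm shift, scaled 0 neutral to 100 positive control, at about 1.3% or above, every replicate too, limit read from the data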
F508del corr = CFTR F508del correction in bronchial cells; CFBE cells, YFP halide quenching; stimulated with forskolin plus potentiator P3; % fluorescence drop versus neutral controls; activity (quench increase), % at 7.58 µM; 350,000 tested, 0.36% active; AID 720511;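 active = mean added fluorescence quench of at least 8% versus neutral control, with both replicates also reaching 8%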;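 also: cells transiently co-express mutant CFTR-F508del with the halide-sensitive YFP; corrector assay measuring rescue of mutant channel to the surface after 24 h compound exposure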
S100A4 MyoIIA = inhibitors of human S100A4 binding to myosin IIA peptide; P26447; S100A4/TAMRA-MyoIIA peptide fluorescence polarization; inhibition, % at 10.7 µM; 360,000 tested, 0.14% active;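 active = mean inhibition of at least 70% across replicates, with every replicate also reaching that level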
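Test system: S100A4 monomer protein. Medium: HEPES buffer with Ca2+, pH 7.2. Reagent: fluorescent myosin IIA peptide, 5 nM. Compound dosing: single-point compound testing. Timing: 5 min between mix addition and reading. Benchmarks: DMSO neutral and TFP positive wells.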
Of the large screens only hits and unclear results are named; the others gave an inactive call; [ ] = another dose, or the depositor's remark.

COc1cccc(CNC23CC4CC(CC(C4)C2)C3)c1OCc1ccccc1	Env fusion inh 62.1
COc1ccc(NC(=O)Nc2cccc3c2O[C@@H](CN(C)CC2CCCCC2)[C@H](C)CN([C@@H](C)CO)C3=O)cc1	none (no result: Env fusion inh)
CCN1C(=O)C(CC(=O)Nc2ccccc2)N(Cc2ccccn2)C1=S (configuration not stated)	none (no result: E-selectin induc)
CCCNC(=O)N(C)C[C@@H]1Oc2cc(C#CC3CC3)ccc2S(=O)(=O)N([C@@H](C)CO)C[C@@H]1C	none
CC(=NNC(=S)Nc1ccccc1)c1ccccn1	none
COC(=O)c1ccc(NC(=O)CNCc2ccncc2)cc1	E-selectin induc inconclusive (no result: FGF22 binding, F508del corr, S100A4 MyoIIA)
C[C@@H]1CCCCO[C@@H](CN(C)S(C)(=O)=O)[C@H](C)CN([C@H](C)CO)C(=O)c2cc(NC(=O)Nc3ccccc3)ccc2O1	none
Cc1ccsc1/C=N/NC(=O)c1ccncc1	FGF22 binding 43
Cc1noc(C)c1S(=O)(=O)Nc1ccc2c(c1)C(=O)N([C@H](C)CO)C[C@@H](C)[C@H](CN(C)Cc1ccc3c(c1)OCO3)OCCCC[C@@H](C)O2	none
Cc1ccc(S(=O)(=O)Nc2cccc3c2O[C@H](CN(C)Cc2ccc(Cl)c(Cl)c2)[C@H](C)CN([C@@H](C)CO)C3=O)cc1	none (no result: Env fusion inh, E-selectin induc)
CCCc1cc(=O)n2[nH]cc(-c3ccc(Cl)cc3)c2n1	Env fusion inh 85 (no result: E-selectin induc)
COCC(=O)Nc1ccc2c(c1)[C@H]1C[C@H](CC(=O)N3CCc4ccccc4C3)O[C@H](CO)[C@H]1O2	none (no result: Env fusion inh)
C[C@@H]1CN([C@H](C)CO)C(=O)c2cc(-c3ccc(C#N)cc3)cnc2O[C@H]1CN(C)C(=O)CN(C)C	none
CCOc1ccccc1CN1CCN(Cc2ccc(C)o2)CC1CCO (configuration not stated)	none
O=C(Nc1ccc(CN2CCS(=O)(=O)CC2)cc1)c1ccc(C(F)(F)F)cc1	Env fusion inh 76.0 (no result: E-selectin induc)
CCC(=O)N1CC(=O)N2[C@H](C1)[C@@H](c1ccc(C#Cc3cccc(OC)c3)cc1)[C@@H]2CO	none (no result: Env fusion inh, FGF22 binding)
O=C(C[C@H]1CC[C@@H](NS(=O)(=O)c2cccc(F)c2)[C@H](CO)O1)N1CCCCC1	none
Cc1noc(C)c1NC(=O)N(C)C[C@H]1OCCCC[C@H](C)Oc2ccc(NC(=O)NC(C)C)cc2C(=O)N([C@@H](C)CO)C[C@@H]1C	none
N#Cc1cc2ccncc2c2ccccc12	none
Cc1ccc(Cn2nnc3c(=O)[nH]c(C4CCN(C(=O)Cc5cccs5)CC4)nc32)cc1	none (no result: Env fusion inh, E-selectin induc)
C[C@H](CO)N1C[C@H](C)[C@H](CN(C)S(=O)(=O)c2ccccc2)Oc2ccc(NC(=O)Nc3cccc4ccccc34)cc2CC1=O	Env fusion inh 85[16.7 µM]
CCCN1C[C@H](C)[C@H](OC)CN(C)C(=O)c2cc(NC(=O)Nc3ccccc3F)ccc2OC[C@@H]1C	none
C[C@H](CO)N1C[C@H](C)[C@H](CN(C)CC2CCOCC2)Oc2cc(Br)ccc2S1(=O)=O	none (no result: S100A4 MyoIIA)
CCOc1ccccc1NC(=O)c1c(NC(=O)CCC(=O)O)sc2c1CCCCC2	none (no result: E-selectin induc)
Cc1ccccc1S(=O)(=O)N1CC[C@@H]2[C@@H](CO)Nc3ccc(-c4ccc(C#N)cc4)cc3[C@@H]21	none (no result: Env fusion inh)
C[C@H](CO)N1C[C@H](C)[C@@H](CN(C)C)Oc2c(NS(C)(=O)=O)cccc2C1=O	none
C[C@@H]1CN([C@@H](C)CO)C(=O)c2cc(Br)cnc2O[C@H]1CN(C)S(=O)(=O)c1ccc(F)cc1	none
CCc1ccc(CN2CCN(C(=O)c3cccc(OC)c3OC)CC2)cc1	Env fusion inh 88.9 (no result: E-selectin induc, FGF22 binding, F508del corr)
O=C(O)C1CCN(c2nc(-c3ccccc3)c3cc(Br)ccc3n2)CC1	E-selectin induc 34.5
Cc1nn(Cc2ccc(Cl)c(Cl)c2)c(C)c1NC(=O)c1cc(-c2ccc3c(c2)OCO3)on1	Env fusion inh 73 (no result: E-selectin induc, FGF22 binding, F508del corr, S100A4 MyoIIA)
CC1(Cc2cccc(F)c2)C(=O)Nc2ccc(S(=O)(=O)NC3CCCCC3)cc21 (configuration not stated)	Env fusion inh 57.8
CC(OC(=O)c1ccc2c(c1)NC(=O)CS2)C(=O)c1ccc(F)cc1 (configuration not stated)	Env fusion inh 59 (no result: FGF22 binding)
Cc1nc2ccccc2n1CC(O)COc1ccc(Br)cc1 (configuration not stated)	FGF22 binding 43.9 (no result: E-selectin induc)
O=C(Cc1ccncc1)NCC[C@@H]1CC[C@@H](NC(=O)C2CCOCC2)[C@@H](CO)O1	S100A4 MyoIIA 102.1
O=C(CSc1ccc(Cl)cc1)N1CCCC1	none (no result: E-selectin induc)
O=C1NC(c2ccc(-c3ccccc3[N+](=O)[O-])o2)C(C(=O)c2ccccc2)C(O)(C(F)(F)F)N1 (configuration not stated)	FGF22 binding 43 (no result: E-selectin induc)
COCC(=O)Nc1ccc2c(c1)C(=O)N(C)C[C@H](OC)[C@@H](C)CN(C(=O)c1cccnc1)[C@H](C)CO2	none (no result: Env fusion inh)
COc1ccc2c3c([nH]c2c1)[C@@H](CO)N(C(=O)c1cccnc1)CC31CN(Cc2cccnc2)C1	none
